# Only some compounds are listed: those with a hit (about 3.6% of all), similar ones and a draw of the others.
# Measles CPE: protection of cells from measles virus; Measles virus-infected cells, CPE protection, absorbance; protection (pct of control), % at 4 µM; 140,000 compounds, 1.5% hits; in the data active = protection mostly above about 24%, no sharp cut-off; inactive = mostly below about 26%
# BB579 growth dn: yeast BB579 growth reduction in restrictive medium. S. cerevisiae BB579 growth, OD615, 48 h. inhibition, % at 10 µM. 140,000 compounds, 0.51% hits. AID 804;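 active = inhibition above a set limit, 3 SD over the mean compound inhibition, cut at about 44% in these data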
#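 Assay system – yeast BB579 (DeaD) · Dosing – single compound dose of 10 µM, 0.25% DMSO final · Detection – OD615 turbidity measurement · Buffer or medium – CSMM-D restrictive synthetic medium containing dextrose (glucose) · Benchmarks – positive control amphotericin B 10 µg/mL · Incubation – 48 h exposure, 30 °C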
# RAM inhibit: yeast RAM network inhibition | S. cerevisiae dse1pr::URA3 reporter, 5-FOA growth OD615, 2 d; analog-sensitive cbk1-as2 kinase mutant strain | inhibition, % at 50 µM | 190,000 compounds, 1.8% hits;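 active = inhibition above a set limit, 3 SD over mean compound inhibition, cut at about 8.4% in these data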;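 note: 0% = DMSO-only wells with no growth and 100% = 10 µM 1-NA-PP1 full growth; inhibition rescues growth on 5-FOA so higher OD means more RAM inhibition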
# Yeast lifespan up: extends the lifespan of yeast; inhibition of the nicotinamide effect, % at 10 µM; 130,000 compounds, 0.68% hits; AID 775; S. cerevisiae growth with nicotinamide, OD615; deaD strain in restrictive glucose medium;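 active = inhibition above a set limit, placed 3 SD over the median of all compounds, cut at about 26% in these data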;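 note: 0% = nicotinamide-treated wells and 100% = cells grown without nicotinamide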
#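 Measured by: optical density (absorbance) at 615 nm; System: modified budding yeast, DeaD strain; Medium: restrictive CSMM-D dextrose medium; Timing: 4 h preincubation then 48 h treatment at 30 °C.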
# Active calls of the source: *; x = not tested or not shown.
SMILES,Measles CPE,BB579 growth dn,RAM inhibit,Yeast lifespan up
Cn1c(=O)c2c(nc(SCC(=O)NCc3ccco3)n2C)n(C)c1=O,33*,10,0,-8
Cn1c(=O)c2c(nc(CN3CCN(C(=O)c4ccco4)CC3)n2Cc2ccccc2F)n(C)c1=O,27,-5,3,-1
C=CCN(c1ccccc1)S(=O)(=O)c1cccc(C(=O)O)c1,12,-30,0,4
Cc1cc(S(=O)(=O)N2CCN=C2c2ccccc2)c(Cl)cc1Cl,5,-41,1,16
CCN(CC)S(=O)(=O)c1ccc(C(=O)NCCSc2c[nH]c3ccccc23)cc1,8,-23,8.7*,0
Brc1cccc(OCCCCN2CCCCC2)c1,16,-13,2,1
O=C(COC(=O)/C=C/c1ccc([N+](=O)[O-])cc1)NC(c1ccccc1)c1ccccc1,5,-39,1,-3
O=C(N/N=C/c1ccccn1)c1cccs1,x,x,3,x
CSCCC1(C(=O)O)NC(c2ccccc2O)C2C(=O)N(C(C)C)C(=O)C21 (configuration not stated),15,-35,1,-6
N=c1n(Cc2ccc(Cl)cc2)c2ccccc2n1CC(O)COc1ccccc1 (configuration not stated),x,x,-1,x
CNC(=S)N/N=C1\CC(c2ccccc2)Oc2ccccc21 (configuration not stated),x,x,6,x
CCN(CC)S(=O)(=O)c1ccc(N2CCOCC2)c(NC(=O)Cc2ccccc2)c1,5,-32,0,4
CCn1cc(C(=O)OCC(=O)c2cc(C)n(-c3ccc(OC(F)F)cc3)c2C)c(=O)c2ccc(C)nc21,3,-26,4,25
Cc1cc(/C=C2/NC(=O)N(Cc3ccccc3F)C2=O)c(C)n1C,15,-55,1,27*
COc1cccc(-c2ccc(C#N)c(OC(=O)c3ccc(Cl)cc3)n2)c1,7,-33,0,-1
CC(=O)NC(Cc1ccccc1)C(=O)N1CCN(C(=O)c2ccco2)CC1 (configuration not stated),36*,-24,0,-9
COc1ccc([N+](=O)[O-])cc1NC(=S)NC(NC(=O)C(c1ccccc1)c1ccccc1)C(Cl)(Cl)Cl (configuration not stated),77*,-53,2,-8
Cc1c(Cl)cccc1N=Cc1ccc([N+](=O)[O-])s1,6,57*,-2,-30
COc1ccc(C(=O)N2CCC(n3c(C)nc4cc(F)ccc43)CC2)cc1,x,x,0,x
O=C(NNC(=O)C(c1ccccc1)c1ccccc1)c1ccccn1,0,-29,0,29*
Cc1cccc(C(=O)Nc2ccccc2SCC2CSc3nc4ccccc4c(=O)n32)c1 (configuration not stated),25*,-31,1,-5
CCCc1nnc(-c2cc(OC)c(OC)c(OC)c2)o1,8,-36,2,-4
C/C(=N/OCO/N=C(/C)c1ccc(F)cc1)c1ccc(F)cc1,29*,-11,8,0
COc1cc(OC)cc(C(=O)Nc2nnc(Cc3ccc(OC)c(OC)c3)s2)c1,x,x,4,x
O=C(CSc1ncnc2sc3c(c12)CCCC3)c1ccccc1,7,-53,2,x
SMILES,Measles CPE,BB579 growth dn,RAM inhibit,Yeast lifespan up
CCn1c(SCC(=O)N2CCCc3ccccc32)nnc1-c1ccco1,22,-46,0,0
CC1=C(C)CC(C(=O)c2ccc(C)cc2)C(C(=O)O)C1 (configuration not stated),3,-10,-1,30*
Cc1csc(=Nc2c(C)n(C)n(-c3ccccc3)c2=O)n1Cc1ccccc1,17,-15,3,-6
CCOc1ccccc1-c1nc(-c2cccc(Br)c2)no1,11,-30,8.7*,-10
COc1ccc(O)c(C(=O)c2cnc3onc(C)c3c2)c1,12,-33,2,2
CC(N=Cc1cccc(O)c1O)c1ccccc1 (configuration not stated),20,96*,-1,-10
Cc1ccc(C)c(NC(=S)NCCN(C2CCCCC2)C2CCCC2)c1,x,x,2,x
CNC(=S)Nc1ccc(OCc2ccccc2)cc1,x,x,1,x
CCOCC(=O)N1CCc2ccccc21,14,-59,2,-18
CCS(=O)(=O)N1CCCC(C(=O)NCc2ccccc2Cl)C1 (configuration not stated),6,-14,0,-3
Cc1cccc(Nc2c([N+](=O)[O-])cc(C(=O)N3CC(=O)Nc4ccccc43)cc2[N+](=O)[O-])c1,x,x,9.5*,x
Clc1ccc(Cn2c(-c3cccnc3Cl)nc3ccccc32)cc1,33*,-53,1,0
CCOC(=O)CCSCC(=O)N1N=C(c2cccs2)CC1c1ccc(C)cc1 (configuration not stated),18,-33,9.3*,10
COC(=O)c1ccc(CN2CCN(Cc3ccc(C(=O)OC)o3)CC2)o1,8,7,2,5
CCOC(=O)C1CCCN(C(=O)CSc2ccc(NC(C)=O)cc2)C1 (configuration not stated),x,x,1,x
CCOC(=O)C1CCN(Cc2cc(C(C)(C)C)c(O)c(C(C)(C)C)c2)CC1,x,x,0,x
O=C(CSc1ccc(F)cc1)Nc1ccccc1Br,x,x,11*,x
Cc1cc(C)cc(N(CCC(=O)O)S(=O)(=O)c2ccc3ccccc3c2)c1,4,-30,5,33*
CCOC(=O)c1oc2ccccc2c1CSc1nnnn1-c1ccc(C)cc1,16,-24,10*,4
CCC1(C)Cc2nc3[nH]c(=S)n(-c4ccccc4)c(=O)c3cc2CO1 (configuration not stated),30,-8,8.5*,7
CCN1CCN(C(=O)c2ccc(COc3ccc(Cl)cc3)o2)CC1,42*,20,2,-11
CC(CNC(=O)C(C)C)NC(=O)C(C)C (configuration not stated),27*,-31,2,-7
Cn1cc(Br)c(C(=O)NNC(=O)Nc2ccccc2C(F)(F)F)n1,x,x,0,x
[O-]/[N+](=C\c1ccc(OC(F)F)cc1)c1ccccc1,42*,-29,1,-6
O=C(/C=C/c1cn(-c2ccccc2)nc1-c1ccccc1)Nc1ccc(C(=O)O)cc1,x,x,8.9*,x
SMILES,Measles CPE,BB579 growth dn,RAM inhibit,Yeast lifespan up
COc1ccc(NC(=O)C2CCN(S(=O)(=O)c3ccc(Br)s3)CC2)cc1OC,3,-44,10*,17
C[C@H]1C=C(C(=O)NCc2ccccc2)O[C@@H](OCc2ccc(CO)cc2)C1,x,x,0,x
C=CCn1c(C(CCCC)CC(O)COCC(C)C)n[nH]c1=S (configuration not stated),x,x,0,x
COc1ccc(CNC(=O)c2c(O)c3cccc4c3n(c2=O)CCC4)cc1OC,15,-52,3,34*
Cc1ccc(S(=O)(=O)NCCSc2nnnn2-c2cc(C)ccc2C)cc1,10,-46,10*,-6
CCOC(=O)C(=O)NNc1cccc(C)c1C,45*,5,0,3
NC(=O)CN(c1ccc(Cl)cc1)S(=O)(=O)c1ccccc1,3,-29,1,1
O=C1CN(CC(=O)N2CCCCC2)c2ccccc2O1,3,46*,1,0
O=C(CSc1nnc(COc2ccccc2)o1)N1CCN(c2ccccc2)CC1,9,-64,3,x
CCOC(=O)c1c2c3c(cccc3[nH]c1=O)C(=O)c1ccccc1-2,x,x,3,x
CCOc1ccc(C(=O)SC2=NCCS2)cc1,30*,-48,0,52*
CCc1ccc(/C=C2\Oc3cc(OS(C)(=O)=O)ccc3C2=O)cc1,3,-72,8.5*,-3

# Assay outcomes: PubChem BioAssay, several laboratories
